Test results from ChEMBL document CHEMBL6071188, “Synthesis and In Vivo Profiling of Desymmetrized Antimalarial Trioxolanes with Diverse Carbamate Side Chains” (ACS Med Chem Lett, 2024).
Converted amounts (≈) assume the structure as drawn.

How the values were obtained:
[1] = Metabolic stability in human liver microsomes assessed as intrinsic clearance; type: ADME, Microsome; details: for microsomal intrinsic clearance: microsomes; for microsomal CLint: liver microsomes, read-out: CLH
[2] = Solubility of the compound in PBS buffer at pH 7.4; type: physicochemical
[3] = tested on: Plasmodium berghei; assay: Antiplasmodial activity against Plasmodium berghei infected in female Swiss Webster mouse model assessed as survival at 10 mg/kg, po administered once daily for 2 days and measured upto 30 days; type: functional; details: time 30 day
In short: (§1)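 Female Swiss Webster mice (~20 g) infected ip with 10^6 P. berghei-infected erythrocytes from a donor mouse. Dosing by oral gavage once daily for 1–2 days starting 1 h post-inoculation, in 10% DMSO/50% PEG400/40% of 20% HP-β-CD in water. Five mice per arm. Daily Giemsa smears from day 7, counting infected cells per 1000 erythrocytes. Body weight tracked. Euthanasia at >50% parasitemia or >15% weight loss. Followed to day 30; cure means no parasitemia at day 30. Survival reported as the day of the longest-surviving mouse.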

[4] = Toxicity in female Swiss Webster mouse infected with Plasmodium berghei assessed as drug tolerance at 10 mg/kg, po administered once daily for 2 days and measured upto 30 days; type: organism-based; details: in vivo, 720 h, time 30 day; in short: as §1
[5] = tested on: Plasmodium berghei; assay: Antiplasmodial activity against Plasmodium berghei infected in female Swiss Webster mouse model assessed as survival at 20 mg/kg, po administered once daily for 1 day
[6] = Toxicity in female Swiss Webster mouse infected with Plasmodium berghei assessed as drug tolerance at 20 mg/kg, […]; type: organism-based; details: in vivo, po

Structure (SMILES)	microsomal intrinsic clearance [1]	solubility kinetic [2]	microsomal CLint [1]	Survival [3]	Activity [4]	Survival [5]	Activity [6]
CCCC1(O)CN(C(=O)O[C@H]2CCC[C@@]3(C2)OOC2(O3)C3CC4CC(C3)CC2C4)C1 (stereo partly drawn)	683 µL/min/mg	18.2 µM (≈ 7.67 µg/mL)	–	–	–	–	–
CC(C)(CN)CNC(=O)O[C@@H]1CCC[C@]2(C1)OOC1(O2)C2CC3CC(C2)CC1C3 (stereo partly drawn)	–	–	14.3 µL/min/mg	–	–	–	–
CS(=N)(=O)CCNC(=O)O[C@H]1CCC[C@@]2(C1)OOC1(O2)C2CC3CC(C2)CC1C3 (stereo partly drawn)	319 µL/min/mg	129 µM (≈ 55.3 µg/mL)	–	–	–	–	–
CS(=O)(=O)C1CN(C(=O)O[C@@H]2CCC[C@]3(C2)OOC2(O3)C3CC4CC(C3)CC2C4)C1 (stereo partly drawn)	526 µL/min/mg	66.7 µM (≈ 29.5 µg/mL)	–	–	–	–	–
N[C@@H]1CCCN(C(=O)O[C@H]2CCC[C@@]3(C2)OOC2(O3)C3CC4CC(C3)CC2C4)C1 (stereo partly drawn)	52.7 µL/min/mg	129 µM (≈ 52.4 µg/mL)	–	–	–	–	–
O=C(NCC1(O)COC1)O[C@H]1CCC[C@@]2(C1)OOC1(O2)C2CC3CC(C2)CC1C3 (stereo partly drawn)	333 µL/min/mg	112 µM (≈ 45.9 µg/mL)	–	6 days	Non-Toxic	–	–
CC1(O)CN(C(=O)O[C@H]2CCC[C@@]3(C2)OOC2(O3)C3CC4CC(C3)CC2C4)C1 (stereo partly drawn)	–	137 µM (≈ 53.9 µg/mL)	–	4 days	Non-Toxic	–	–
NCCC1CCN(C(=O)O[C@H]2CCC[C@@]3(C2)OOC2(O3)C3CC4CC(C3)CC2C4)CC1 (stereo partly drawn)	92.7 µL/min/mg	117 µM (≈ 50.8 µg/mL)	–	–	–	–	–
O=C(O[C@H]1CCC[C@@]2(C1)OOC1(O2)C2CC3CC(C2)CC1C3)N1CCNCC1 (stereo partly drawn)	120 µL/min/mg	167 µM (≈ 65.5 µg/mL)	–	–	–	–	–
NC1(CNC(=O)O[C@H]2CCC[C@@]3(C2)OOC2(O3)C3CC4CC(C3)CC2C4)COC1 (stereo partly drawn)	135 µL/min/mg	87.7 µM (≈ 35.8 µg/mL)	–	9 days	Non-Toxic	–	–
CS(=O)(=O)C1CN(C(=O)O[C@H]2CCC[C@@]3(C2)OOC2(O3)C3CC4CC(C3)CC2C4)C1 (stereo partly drawn)	851 µL/min/mg	81.1 µM (≈ 35.8 µg/mL)	–	–	–	–	–
CCC1(O)CN(C(=O)O[C@H]2CCC[C@@]3(C2)OOC2(O3)C3CC4CC(C3)CC2C4)C1 (stereo partly drawn)	638 µL/min/mg	41.5 µM (≈ 16.9 µg/mL)	–	–	–	–	–
NC1(CNC(=O)O[C@@H]2CCC[C@]3(C2)OOC2(O3)C3CC4CC(C3)CC2C4)CCC1 (stereo partly drawn)	37.4 µL/min/mg	142 µM (≈ 57.7 µg/mL)	–	13 days	Non-Toxic	–	–
CC(C)C1(O)CN(C(=O)O[C@H]2CCC[C@@]3(C2)OOC2(O3)C3CC4CC(C3)CC2C4)C1 (stereo partly drawn)	657 µL/min/mg	15.1 µM (≈ 6.37 µg/mL)	–	–	–	–	–
NC1(CNC(=O)O[C@H]2CCC[C@@]3(C2)OOC2(O3)C3CC4CC(C3)CC2C4)CCCC1 (stereo partly drawn)	25.3 µL/min/mg	13.4 µM (≈ 5.64 µg/mL)	–	14 days	Non-Toxic	–	–
CS(=N)(=O)C1CN(C(=O)O[C@@H]2CCC[C@]3(C2)OOC2(O3)C3CC4CC(C3)CC2C4)C1 (stereo partly drawn)	234 µL/min/mg	268 µM (≈ 118 µg/mL)	–	–	–	–	–
N=S(=O)(CCNC(=O)O[C@H]1CCC[C@@]2(C1)OOC1(O2)C2CC3CC(C2)CC1C3)C1CC1 (stereo partly drawn)	450 µL/min/mg	234 µM (≈ 106 µg/mL)	–	6 days	Non-Toxic	–	–
N=S(=O)(CCNC(=O)O[C@@H]1CCC[C@]2(C1)OOC1(O2)C2CC3CC(C2)CC1C3)C1CC1 (stereo partly drawn)	435 µL/min/mg	79.3 µM (≈ 36 µg/mL)	–	–	–	–	–
NC1CN(C(=O)O[C@H]2CCC[C@@]3(C2)OOC2(O3)C3CC4CC(C3)CC2C4)C1 (stereo partly drawn)	< 11.6 µL/min/mg	101 µM (≈ 38.2 µg/mL)	–	–	–	5 days	Non-Toxic
O=C(O[C@@H]1CCC[C@]2(C1)OOC1(O2)C2CC3CC(C2)CC1C3)N1CC(O)(C(F)(F)F)C1 (stereo partly drawn)	234 µL/min/mg	24.8 µM (≈ 11.1 µg/mL)	–	9 days	Non-Toxic	–	–
N[C@@H]1CCCN(C(=O)O[C@@H]2CCC[C@]3(C2)OOC2(O3)C3CC4CC(C3)CC2C4)C1 (stereo partly drawn)	43.7 µL/min/mg	74.9 µM (≈ 30.4 µg/mL)	–	12 days	Non-Toxic	–	–

Structure (SMILES)	microsomal intrinsic clearance [1]	solubility kinetic [2]	microsomal CLint [1]	Survival [3]	Activity [4]	Survival [5]	Activity [6]
NC1(CNC(=O)O[C@H]2CCC[C@@]3(C2)OOC2(O3)C3CC4CC(C3)CC2C4)CCC1 (stereo partly drawn)	24.9 µL/min/mg	162 µM (≈ 65.9 µg/mL)	–	13 days	–	–	–
C[S+]([O-])C1CN(C(=O)O[C@H]2CCC[C@@]3(C2)OOC2(O3)C3CC4CC(C3)CC2C4)C1 (stereo partly drawn)	750 µL/min/mg	184 µM (≈ 78.3 µg/mL)	–	–	–	–	–
CCC1(O)CN(C(=O)O[C@@H]2CCC[C@]3(C2)OOC2(O3)C3CC4CC(C3)CC2C4)C1 (stereo partly drawn)	480 µL/min/mg	58.7 µM (≈ 23.9 µg/mL)	–	–	–	–	–
CC(C)(CN)CNC(=O)O[C@H]1CCC[C@@]2(C1)OOC1(O2)C2CC3CC(C2)CC1C3 (stereo partly drawn)	–	164 µM (≈ 67 µg/mL)	21.4 µL/min/mg	–	–	–	–
O=C(O[C@@H]1CCC[C@]2(C1)OOC1(O2)C2CC3CC(C2)CC1C3)N1CCNCC1 (stereo partly drawn)	–	144 µM (≈ 56.5 µg/mL)	39.4 µL/min/mg	–	–	–	–
CC1(O)CN(C(=O)O[C@@H]2CCC[C@]3(C2)OOC2(O3)C3CC4CC(C3)CC2C4)C1 (stereo partly drawn)	–	71.4 µM (≈ 28.1 µg/mL)	–	7 days	Non-Toxic	–	–
O=C(NCC1(O)COC1)O[C@@H]1CCC[C@]2(C1)OOC1(O2)C2CC3CC(C2)CC1C3 (stereo partly drawn)	76.2 µL/min/mg	–	–	6 days	Non-Toxic	–	–
CS(=N)(=O)CCNC(=O)O[C@@H]1CCC[C@]2(C1)OOC1(O2)C2CC3CC(C2)CC1C3 (stereo partly drawn)	243 µL/min/mg	128 µM (≈ 54.9 µg/mL)	–	–	–	–	–
N[C@@H]1CCN(C(=O)O[C@H]2CCC[C@@]3(C2)OOC2(O3)C3CC4CC(C3)CC2C4)C1 (stereo partly drawn)	58.7 µL/min/mg	–	–	–	–	–	–
CS(=N)(=O)C1CN(C(=O)O[C@H]2CCC[C@@]3(C2)OOC2(O3)C3CC4CC(C3)CC2C4)C1 (stereo partly drawn)	431 µL/min/mg	142 µM (≈ 62.6 µg/mL)	–	–	–	–	–
N[C@H]1CC[C@H](NC(=O)O[C@H]2CCC[C@@]3(C2)OOC2(O3)C3CC4CC(C3)CC2C4)CC1 (stereo partly drawn)	28.2 µL/min/mg	–	–	–	–	–	–
NC1(CNC(=O)O[C@@H]2CCC[C@]3(C2)OOC2(O3)C3CC4CC(C3)CC2C4)CCCC1 (stereo partly drawn)	29.9 µL/min/mg	162 µM (≈ 68.1 µg/mL)	–	11 days	Non-Toxic	–	–
O=C(O[C@H]1CCC[C@@]2(C1)OOC1(O2)C2CC3CC(C2)CC1C3)N1CC(O)(C(F)(F)F)C1 (stereo partly drawn)	211 µL/min/mg	10.8 µM (≈ 4.83 µg/mL)	–	–	–	–	–
NC1(CNC(=O)O[C@@H]2CCC[C@]3(C2)OOC2(O3)C3CC4CC(C3)CC2C4)COC1 (stereo partly drawn)	23.4 µL/min/mg	122 µM (≈ 49.8 µg/mL)	–	8 days	Non-Toxic	7 days	Non-Toxic
CC(C)C1(O)CN(C(=O)O[C@@H]2CCC[C@]3(C2)OOC2(O3)C3CC4CC(C3)CC2C4)C1 (stereo partly drawn)	392 µL/min/mg	15.9 µM (≈ 6.7 µg/mL)	–	–	–	–	–
CN1CCN(C(=O)O[C@H]2CCC[C@@]3(C2)OOC2(O3)C3CC4CC(C3)CC2C4)CC1 (stereo partly drawn)	–	109 µM (≈ 44.3 µg/mL)	–	–	–	–	–
C[S+]([O-])C1CN(C(=O)O[C@@H]2CCC[C@]3(C2)OOC2(O3)C3CC4CC(C3)CC2C4)C1 (stereo partly drawn)	516 µL/min/mg	138 µM (≈ 58.7 µg/mL)	–	–	–	–	–
NC1CCN(C(=O)O[C@H]2CCC[C@@]3(C2)OOC2(O3)C3CC4CC(C3)CC2C4)CC1 (stereo partly drawn)	–	118 µM (≈ 48 µg/mL)	11.8 µL/min/mg	11 days	Non-Toxic	9 days	Non-Toxic
CCCC1(O)CN(C(=O)O[C@@H]2CCC[C@]3(C2)OOC2(O3)C3CC4CC(C3)CC2C4)C1 (stereo partly drawn)	579 µL/min/mg	16.1 µM (≈ 6.79 µg/mL)	–	–	–	–	–
NCC1CCN(C(=O)O[C@H]2CCC[C@@]3(C2)OOC2(O3)C3CC4CC(C3)CC2C4)CC1 (stereo partly drawn)	69.6 µL/min/mg	112 µM (≈ 47.1 µg/mL)	–	–	–	–	–
